The campaign covered roughly 330,000 compounds. About 1,100 (0.33%) were called active. Many of the other results were omitted from the sample, so actives are more common in it than they were. Values without a mark were called inactive.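 Rule for the calls: active = mean inhibition over replicate wells above about 20% (limit read from the data); inactive = the rest.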

The experiment deals with Ubiquitin carboxyl-terminal hydrolase isozyme L5 (Homo sapiens) (UniProt Q9Y5K5). In words: proteasome-bound UCH37 DUB activity blockers – biochemical, Ub-AMC cleavage, fluorescence, primary screen (AID 588478).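 Note: 0% = compound-free wells with enzyme and 100% = wells lacking proteasome.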 The conditions noted are these: purified proteasome/UCH37, Ub-AMC cleavage fluorescence; stronger effect = higher value; concentration not given here. In a few lines: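 Signal – fluorescence, ex 355 nm, em 460 nm · System – Proteasome-bound UCH37 · Input – 0.15 nM proteasome as dispensed · Timing – 30 min preincubation with enzyme, 25 min cleavage at room temperature · Read-out basis – percent inhibition of cleavage signal versus uninhibited and no-proteasome wells · Medium – Tris-HCl pH 7.4 with ATP-MgCl2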
Chain of Ubiquitin carboxyl-terminal hydrolase isozyme L5 (Homo sapiens) (Q9Y5K5 whole entry, looked up): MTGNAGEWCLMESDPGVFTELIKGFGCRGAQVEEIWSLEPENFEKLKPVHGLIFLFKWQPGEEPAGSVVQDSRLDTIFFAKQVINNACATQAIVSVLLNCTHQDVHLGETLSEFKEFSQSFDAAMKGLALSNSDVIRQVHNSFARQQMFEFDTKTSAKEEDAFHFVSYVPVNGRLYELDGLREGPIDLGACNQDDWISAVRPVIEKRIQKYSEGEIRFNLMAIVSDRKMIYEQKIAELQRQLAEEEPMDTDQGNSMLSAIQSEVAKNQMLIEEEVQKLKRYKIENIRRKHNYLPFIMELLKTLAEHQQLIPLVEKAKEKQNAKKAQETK
With `CC(=NNC(=O)c1ccc2c(c1)OCO2)c1ccc(O)cc1`, the inhibition is 3.15%.
`CC(=NNC(=O)Cc1c(Cl)cccc1Cl)c1cccnc1`: the inhibition is 4.49%.
Take `Cc1cc(C(=O)NN=C2CC(=O)CC(C)(C)C2)c2ccccc2n1`: the inhibition is 6.67%.
On to `C#CCOCCOCCOCCNc1nc(N2CCN(C(=O)[C@H](C(C)C)n3cc(CCO)nn3)CC2)nc(N2CCN(C(=O)[C@H](C(C)C)n3cc(CCO)nn3)CC2)n1`, for which the inhibition is 0.233%.
As to `CCOc1cc(C=NO)ccc1OS(=O)(=O)c1ccc(C)cc1`, the inhibition was -0.715%.
Turning to `CCOC(=O)C1=C(C)N=c2sc(=Cc3ccncc3)c(=O)n2C1c1ccc2c(c1)OCO2` (configuration not stated), the inhibition is -0.871%.
Regarding `O=C(NC1CCCCC1)c1ccc(-c2ccc(Cl)cc2)o1`, the inhibition is 1.6%.
The result for `O=C(CNC(=O)c1ccncc1)NN=Cc1cccc([N+](=O)[O-])c1` reads 1.21%.
In the case of `Cc1cccc(-c2cc(C(=O)NN=Cc3cccnc3)c3ccccc3n2)c1`, the inhibition was 1.54%.
On to `CN(C)C=Nc1sc2c(c1C#N)CCC2`, for which the inhibition is 9.38%.
For the molecule `Oc1ccc(C=NNC2=NCCCCC2)c(O)c1`, the inhibition is -24.8%.
In the case of `O=C(NN=Cc1cc2cc3c(cc2nc1Cl)OCO3)c1ccncc1`, the inhibition was -62.6%.
To `C[C@H](NC(=O)c1ccccc1Cl)C(=O)OCC(=O)N1CCN(c2ccccc2)CC1` belongs 0.507%; to `CON=CCc1oc(=O)c(NC(=O)c2ccccc2)cc1C(=O)OC`, 1.47%.
Regarding `Cc1[nH]c2ccccc2c1/C=C(/C#N)C(=O)NC(C)C`, the inhibition is 11.3%.
For `Nc1nnnn1CC(=O)NN=Cc1cc([N+](=O)[O-])ccc1Cl`, the inhibition is 4.32%.
As to `COC(=O)c1ccc(C=NOCC(=O)NC2CCCCCCC2)cc1`, the inhibition was 0.759%.
The result for `O=C(c1ccc2c(c1)OCO2)N1CCN(C(=O)c2ccco2)CC1` reads 0.962%; that for `CCOC(=O)c1c(C)nc(-c2ccccc2)nc1NC(=O)C(C)C`, 2.52%; that for `CCN1/C(=C\c2ccc3ccccc3[n+]2CC)Sc2cc(C)ccc21`, 4.94%.
Turning to `Cn1ccc(=Nc2ccc(NC(=O)c3ccc(N=c4ccn(C)c5ccc([N+](=O)[O-])cc45)cc3)cc2)cc1`, the inhibition was 27.5% (active).
With `CCC(C)C(C)=NNC(=O)c1ccc(COc2ccc(Cl)c(C)c2)cc1` (configuration not stated), the inhibition was 1.66%.
`Cc1[nH][nH]c(=O)c1C(c1ccc(-c2ccc(Cl)cc2)o1)c1c(C)[nH][nH]c1=O`: the inhibition was 42.6% (active).
For `CC(=O)N1C(=O)/C(=C2\SC(=S)N(NC(=O)c3ccc(O)cc3)C2=O)c2ccccc21`, the inhibition is 40.9% (active).
For `O=C(NC1CCCC1)C(c1ccc(N2CCOCC2)cc1)N(C(=O)c1ccco1)c1ccccc1F` (configuration not stated), the inhibition is 38.4% (active).
As to `CCC(=NNC(=O)Nc1nonc1N)c1ccc(OC)c(OC)c1`, the inhibition is 2.18%.
The result for `CCCOc1ccc(/C(O)=C2/C(=O)C(=O)N(CCN(C)C)C2c2ccc(OC)c(OC)c2)cc1` (configuration not stated) reads 9.6%; that for `COc1ccc(CCNC(=O)C2CCN(c3nn4c(=O)cc(C)nc4s3)CC2)cc1OC`, 27.9% (active).
Consider `CC(C)NC(=O)/C(C#N)=C\c1ccc(N(C)C)c(Br)c1`, for which the inhibition is 35.8% (active).
As to `O=[N+]([O-])c1ccc(N(CCO)Cc2ccccc2)c([N+](=O)[O-])c1`, the inhibition is 6.59%.
As to `COc1ccc2ccccc2c1C=NNC(=S)Nc1cc(S(=O)(=O)N2CCOCC2)ccc1N1CCOCC1`, the inhibition was -8.36%.
The result for `O=C(NN=C(c1ccccc1)c1cccnc1)c1ccc(O)cc1` reads 4.07%.
